PAD4 FP inh: PAD4 (human) enzyme inhibition; Q9UM07; recombinant PAD4, RCA probe fluorescence polarization; inhibition, % at 6.36 µM; actives 0.41% (n = 330,000); AID 485272;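 active means percent inhibition above a cutoff equal to the mean of all tested compounds plus 3 SD, cut at about 15% in these data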;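 further: 0% = PAD4 with RCA probe and DMSO and 100% = probe without PAD4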
GSTO1 counter: blocks human GSTO1 in RBBP9 counter-screen | P78417 | recombinant GSTO1, activity-based probe fluorescence polarization | inhibition, % at 5.96 µM | actives 1.1% (n = 300,000) | AID 1974;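 active means inhibition above the campaign mean inhibition plus 3 SD, cut at about 35% in these data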;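 further: 0% = GSTO1-1 with DMSO and 100% = wells lacking GSTO1-1 enzyme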
Target sequence (P78417 whole entry, looked up): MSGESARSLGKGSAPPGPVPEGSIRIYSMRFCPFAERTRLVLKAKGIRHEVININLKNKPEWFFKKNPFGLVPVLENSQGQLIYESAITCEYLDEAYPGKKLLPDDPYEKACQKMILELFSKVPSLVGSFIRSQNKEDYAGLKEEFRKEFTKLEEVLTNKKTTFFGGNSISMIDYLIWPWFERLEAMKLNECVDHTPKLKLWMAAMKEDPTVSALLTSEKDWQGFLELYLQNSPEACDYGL
TDP2 absorb: blocks human TDP2 phosphodiesterase activity. inhibition, % at 12.8 µM. actives 0.34% (n = 370,000). recombinant TDP2, T5PNP hydrolysis, p-nitrophenol absorbance 415 nm. O95551;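 active means inhibition above the mean of all tested compounds plus 3 SD, set per campaign, cut at about 25% in these data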;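 further: 0% = DMSO with enzyme and 100% = buffer with substrate but no TDP2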
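Assay system: Recombinant human TDP2 | Quantity: 120 nM TDP2 per well | Incubation: 2 h at 37 °C | Signal: Epi absorbance | Evaluation: Percent inhibition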
Apaf1 inhib: inhibitors of human Apaf-1 apoptosome. O14727. reconstituted apoptosome caspase-3 activity, DEVD-Rh110 fluorescence. inhibition, % at 20 µM. actives 0.71% (n = 330,000). AID 489030; active means inhibition of at least 40% at 20 µM;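 further: plate controls were DMSO wells for no effect and DEVD-CHO caspase inhibitor wells for full effect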
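System – cell-free apoptosome with Apaf-1, procaspase-3 and caspase-9 · Buffer or medium – pH 7.5 Hepes buffer with CHAPS, BSA, DTT · Also added – cytochrome c with DEVD-Rh110 · Times – 30 min compound preincubation, 50 min activation, room temperature · Technique – Rh110 fluorescence intensity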
PRMT1 FP inh: PRMT1 (human) inhibition, primary screen; recombinant PRMT1, activity-based probe fluorescence polarization; inhibition, % at 2.79 µM; actives 1.3% (n = 370,000); AID 652257;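 active means inhibition above about 21% made by adding two undisclosed values, limit read from the data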
* = called active by the depositor; . = not tested or not shown. A selection: hits, their analogues and other compounds. The true share with any hit is near 2.6%.

SMILES	PAD4 FP inh	GSTO1 counter	TDP2 absorb	Apaf1 inhib	PRMT1 FP inh
CCOc1ccc(NS(=O)(=O)c2ccc3[nH]cc(C(=O)N(CC)CC)c(=O)c3c2)cc1	-0.1	36.1*	3.0	-2.1	-0.6
O=C(NC1CCCCC1)C(c1ccc(O)c(O)c1)N(C(=O)Cn1nnc2ccccc21)c1cccc(O)c1 (stereo unspecified)	-1.3	36.3*	-16.6	-5.3	4.4
C=CCn1c(N)c(C(=O)Nc2cccc(C)c2)c2nc3ccccc3nc21	-5.8	17.5	1.7	47.5*	2.0
COc1ccc(S(=O)(=O)N2CCN(c3ccc4nnc(-c5ccccc5)n4n3)CC2)cc1	0.2	8.1	1.0	64.9*	-3.1
O=C(O)CN(c1ccccc1[N+](=O)[O-])S(=O)(=O)c1ccccc1	-3.0	12.3	10.0	1.6	-0.4
COc1ccc(S(=O)(=O)N2CCCCCC2)cc1C(=O)N(C)CCOc1ccccc1	2.7	5.0	-5.6	54.8*	-0.6
O=C(O)CNC(=O)c1cccc(C(F)(F)F)c1	0.6	0.2	2.5	-11.6	5.1
O=C1CSc2ccc(C(=O)N3CCCC(C(=O)N4CCOCC4)C3)cc2N1 (stereo unspecified)	.	.	4.5	.	0.2
O=C(NCC1CCCO1)c1ccccc1 (stereo unspecified)	-1.9	-3.9	2.8	-6.1	-3.9
Clc1ccc(C2Nc3cccc4cccc(c34)N2)cc1Cl	-3.7	23.5	-7.6	6.7	8.7
Cc1ccc(N2C(=O)[C@@H]3[C@H](C2=O)C2c4ccccc4C=CN2[C@@H]3C(=O)c2ccco2)cc1 (stereo partly specified)	.	.	14.1	.	10.1
Oc1ccccc1O	3.8	21.9	-5.5	-8.2	16.3
C[C@@H]1COc2cc(Br)ccc2S(=O)(=O)N1Cc1cn(Cc2ccc(F)cc2)nn1	.	.	5.3	.	-0.3
CCCCCc1cc(=O)oc2c(C(CCN3CCCCC3)c3ccc(OC)cc3)c(OC)cc(OC)c12 (stereo unspecified)	-3.5	-2.7	-0.2	38.2	-1.3
CCNc1ccc(Br)cc(C(=O)/C=C/c2ccc(Cl)cc2)c1=O	-0.6	7.2	.	0.6	.
C/C=C/C=C\C(=O)Nc1cccc(C2=NOC3(C2)C[C@@H](C(N)=O)N(C(=O)c2cc([N+](=O)[O-])cc([N+](=O)[O-])c2C)C3)c1 (stereo partly specified)	-3.8	-0.1	-9.0	3.8	24.5*
c1csc(Cc2nn3c(-c4ccncc4)nnc3s2)c1	-3.0	-0.1	6.9	77.5*	2.9
CCOC(=O)c1sc2cc([N+](=O)[O-])cc(SCC(=O)OC)c2c1N	-7.4	35.8*	4.7	8.3	23.0*
Cc1cccc(NCc2nc(SCC(=O)Nc3ccccc3Br)n[nH]2)c1	-2.4	2.0	5.8	-12.7	0.5
COc1ccc(S(=O)(=O)Oc2ccc3ccccc3c2)cc1	-1.8	3.4	-5.1	6.7	-3.7
CC(=O)NCc1ccc(C(=O)CCl)s1	1.4	77.8*	-3.9	-1.3	1.5
Oc1ccc(C2C[C@H]3CC[C@@H]2C3)cc1O (stereo partly specified)	-6.1	42.4*	0.9	20.5	13.6
CC(C)(C)C(=O)NC1=NN(c2c(Cl)cc(Cl)cc2Cl)C(=O)C1	-9.8	14.0	-0.6	67.6*	4.1
C=CCn1c(=O)c2ccccc2n2c(SCC(=O)c3ccccc3)nnc12	-3.4	35.9*	-8.6	9.4	-2.0
CC(=O)N(C)c1ccc(N=Cc2cc3c(cc2[N+](=O)[O-])OCO3)cc1	-11.6	11.6	37.4*	64.9*	-0.9
SMILES	PAD4 FP inh	GSTO1 counter	TDP2 absorb	Apaf1 inhib	PRMT1 FP inh
Cn1cc(C2(C)CCOc3ccccc32)c2ccccc21 (stereo unspecified)	.	.	-6.0	.	-0.1
CCCCCCCN1N=C(C)C(C(=O)c2ccccc2)C1=O (stereo unspecified)	0.5	-3.0	-5.3	2.0	3.2
O=C(O)c1cccc2cccc(-c3c4ccc(=O)c(O)c-4oc4c(O)c(O)ccc34)c12	.	.	19.3	.	32.2*
COc1cc(C#Cc2c(-c3cncn3C)n(C)c3ccc(-c4cnc(OC)nc4)cc23)cc(OC)c1	-7.3	.	-6.1	42.1*	1.9
CCCCN1C(=N)N([C@@H](CCC)CN2CCC[C@H]2CN2C(N)=NC[C@@H]2Cc2ccccc2)C[C@H]1Cc1ccccc1	-3.7	.	-13.8	33.8	2.2
NC(=O)c1c(NC(=O)c2ccco2)sc2c1CCC2	-1.4	0.7	4.2	-21.2	1.4
O=C(c1nc2ccc(Cl)cn2c1CN1CCC(CO)CC1)N1CCc2ccccc2C1	2.2	-2.8	-13.5	4.2	2.3
Cc1nnc(-c2ccccc2)c(=O)n1/N=C/c1c(O)ccc2ccccc12	-7.7	38.9*	-3.7	16.0	-4.8

Source: PubChem BioAssay (several laboratories)
